Data taken from ChEMBL document CHEMBL3525900, “Pharmacokinetics, distribution, and metabolism of [14C]sunitinib in rats, monkeys, and humans” (Drug Metab Dispos, 2012).

Legend:
Details in all cases: in vivo
[1] = Drug excretion in feces of female cynomolgus monkey treated with [14C]sunitinib at 6 mg/kg, po administered as single dose by liquid scintillation counting; format: ADME, organism-based, Macaca fascicularis; design: dose 6 mg/kg, dosed compound name [14C]Sunitinib, route oral
How it was run: (§1)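 Cynomolgus monkeys given one oral gavage dose of [14C]sunitinib L-malate, 6 mg/kg (37 µCi/kg). Urine collected at 0-4, 4-8 and 8-24 h, feces at 0-8 and 8-24 h, then both daily to 14 days; samples stored at -80 °C. Duplicate urine aliquots counted by liquid scintillation; homogenized feces combusted before counting.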

[2] = Drug excretion in feces of male cynomolgus monkey treated with [14C]sunitinib at 6 mg/kg, po administered as single dose by liquid scintillation counting; format: ADME, organism-based, Macaca fascicularis; design: dose 6 mg/kg, dosed compound name [14C]Sunitinib, route oral; how it was run: as §1
[3] = Drug excretion in feces of human treated with [14C]sunitinib at 50 mg, po administered as single dose by liquid scintillation counting

Compound recovery [1]	Compound recovery [2]	Compound recovery [3]	SMILES
29.3%	30.7%		CCNCCNC(=O)c1c(C)[nH]c(C=C2C(=O)Nc3ccc(F)cc32)c1C (mixture of isomers)
6.2%	6.3%	metabolite_not_detected	Cc1[nH]c(/C=C2\C(=O)Nc3ccc(F)cc32)c(C)c1C(=O)NCC(=O)O
